Laboratory results taken from ChEMBL document CHEMBL4706700, “Oxa-adamantyl cannabinoids” (Bioorg Med Chem Lett, 2021).
Activity calls are given as the source filed them. The rule behind the calls is not given here.

Assays:
Cannabinoid receptor 1 [1] = target: T1, Cannabinoid receptor 1 (Rattus norvegicus, UniProt P20272); assay: Displacement of [3H]CP55940 from rat brain CB1 receptor by scintillation counting method; format: tissue-based
In short: (§1)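 Competition binding with [3H]CP-55,940. Receptor source is rat brain membranes (CB1) or membranes from HEK293 cells expressing mouse or human CB2. Ki from competition curves by nonlinear regression. Ki is the mean of three independent experiments, each in triplicate.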

Cannabinoid receptor 2 [2] = target: Cannabinoid receptor 2 (Mus musculus, UniProt P47936); assay: Displacement of [3H]CP55940 from mouse CB2 receptor expressed in HEK293 cell membrane by scintillation counting method; format: cell membranes; in short: as §1
Cannabinoid receptor 2 (Mus musculus, UniProt P47936), sequence (P47936 whole entry): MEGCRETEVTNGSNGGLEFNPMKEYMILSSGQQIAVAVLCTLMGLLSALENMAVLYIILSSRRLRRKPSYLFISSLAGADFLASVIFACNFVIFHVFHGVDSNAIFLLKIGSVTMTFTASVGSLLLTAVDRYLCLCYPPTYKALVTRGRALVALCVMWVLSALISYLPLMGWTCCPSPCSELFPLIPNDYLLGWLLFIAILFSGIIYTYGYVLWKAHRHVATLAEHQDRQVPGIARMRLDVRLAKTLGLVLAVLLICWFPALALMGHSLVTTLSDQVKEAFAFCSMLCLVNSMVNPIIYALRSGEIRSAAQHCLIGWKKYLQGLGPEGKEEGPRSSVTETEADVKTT

Cannabinoid receptor 2 [3] = target: T2, Cannabinoid receptor 2 (Homo sapiens, UniProt P34972); assay: Displacement of [3H]CP55940 from human CB2 receptor expressed in HEK293 cell membrane by scintillation counting method; format: cell membranes
T2 sequence (P34972 whole entry): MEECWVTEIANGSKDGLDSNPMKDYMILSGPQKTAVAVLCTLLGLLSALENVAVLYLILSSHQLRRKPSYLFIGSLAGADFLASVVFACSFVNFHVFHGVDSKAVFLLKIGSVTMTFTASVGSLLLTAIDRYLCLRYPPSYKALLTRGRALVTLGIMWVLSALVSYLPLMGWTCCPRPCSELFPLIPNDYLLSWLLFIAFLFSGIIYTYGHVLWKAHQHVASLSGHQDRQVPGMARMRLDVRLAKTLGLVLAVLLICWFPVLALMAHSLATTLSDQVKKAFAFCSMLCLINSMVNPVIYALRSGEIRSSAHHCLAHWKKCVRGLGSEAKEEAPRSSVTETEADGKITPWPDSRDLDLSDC
In short: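 Receptor source is rat brain membranes (CB1) or membranes from HEK293 cells expressing mouse or human CB2. Ki from competition curves by nonlinear regression. Ki is the mean of three independent experiments, each in triplicate.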

Cannabinoid receptor 1 [4] = target: T1, Cannabinoid receptor 1; assay: Agonist activity at rat […] CB1 receptor assessed as decrease in forskolin-stimulated cAMP level stimulated for 30 mins followed by Eu-cAMP tracer addition and measured after 60 mins; format: functional
Cannabinoid receptor 2 [5] = target: T2, Cannabinoid receptor 2; assay: Agonist activity at human CB2 receptor expressed in HEK293 cells assessed as decrease in forskolin-stimulated cAMP level up to 2.3 uM stimulated for 30 mins followed by Eu-cAMP tracer addition and measured after 60 mins; format: functional, cell-based; conditions: dose microM <=2.3, time 90.0 min
In short: (§2)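 cAMP accumulation stimulated by forskolin, in HEK293 cells expressing rCB1 or hCB2. Forskolin-stimulated level set to 100%. EC50 obtained by nonlinear regression. […] Values are the average of two independent experiments, each run in triplicate.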

[6] = target: Cannabinoid receptor 1 (Rattus norvegicus) (UniProt P20272); assay: Agonist activity at rat CB1 receptor expressed in HEK293 cells assessed as inhibition of forskolin-stimulated cAMP level stimulated for 30 mins followed by Eu-cAMP tracer addition and measured after 60 mins relative to control; format: functional, cell-based; conditions: filed as agonist, time 90.0 min; in short: as §2
Cannabinoid receptor 1 (Rattus norvegicus), sequence (P20272 whole entry): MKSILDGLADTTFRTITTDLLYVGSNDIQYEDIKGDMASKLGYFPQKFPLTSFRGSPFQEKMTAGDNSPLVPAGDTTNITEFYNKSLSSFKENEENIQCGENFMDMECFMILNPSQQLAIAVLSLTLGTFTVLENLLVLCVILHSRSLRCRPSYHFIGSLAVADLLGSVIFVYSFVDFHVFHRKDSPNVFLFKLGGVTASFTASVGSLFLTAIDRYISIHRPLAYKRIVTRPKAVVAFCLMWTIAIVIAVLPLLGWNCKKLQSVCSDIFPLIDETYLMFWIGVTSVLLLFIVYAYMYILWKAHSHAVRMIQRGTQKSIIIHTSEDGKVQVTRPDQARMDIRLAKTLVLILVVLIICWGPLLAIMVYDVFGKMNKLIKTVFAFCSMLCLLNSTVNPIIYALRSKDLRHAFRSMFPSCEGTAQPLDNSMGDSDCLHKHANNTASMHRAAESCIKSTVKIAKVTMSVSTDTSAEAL

[7] = target: Cannabinoid receptor 1 (Rattus norvegicus) (UniProt P20272); assay: Agonist activity at rat CB1 receptor expressed in HEK293 cells assessed as inhibition of forskolin-stimulated cAMP level stimulated for 30 mins followed by Eu-cAMP tracer addition and measured after 60 mins; format: functional, cell-based; conditions: filed as agonist, time 90.0 min; in short: as §2
[8] = Selectivity ratio of Ki for displacement of [3H]CP55940 from human CB2 receptor expressed in HEK293 cells to Ki for displacement of [3H]CP55940 from mouse CB2 receptor expressed in HEK293 cells; format: cell-based
[9] = target: Cannabinoid receptor 1 (Rattus norvegicus) (UniProt P20272); assay: Irreversible binding affinity to rat brain CB1 receptor assessed as inhibition of [3H]CP55940 binding to receptor at 10 fold Ki by saturation curve assay relative to control; format: tissue-based; conditions: filed as agonist
In short: (§3)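 Rat brain CB1 or HEK293 hCB2 membranes pretreated with the isothiocyanate ligand, then run in [3H]CP-55,940 saturation binding. Controls were processed in parallel without ligand. Percent covalent labeling = [Bmax(control) − Bmax(ligand)]/Bmax(control). At least two independent experiments in triplicate; mean ± SEM.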

Cannabinoid receptor 2 [10] = target: T2, Cannabinoid receptor 2; assay: Irreversible binding affinity to human CB2 receptor expressed in HEK293 cells assessed as inhibition of [3H]CP55940 binding to receptor at 10 fold Ki by saturation curve assay relative to control; format: cell-based; in short: as §3

T1 sequence (P20272 whole entry): as above

**Q.** With `CC1(C)Oc2cc(C34CC5CC(CC(CN=C=S)(C5)O3)C4)cc(O)c2[C@@H]2C[C@H](CO)CC[C@H]21` as the compound, how does the Ki (Cannabinoid receptor 1 [1]) read?
**A.** Its Ki is 8.4 nM.

**Q.** What about the Ki (Cannabinoid receptor 2 [2]) of the same compound?
**A.** Its Ki is 6.6 nM.

**Q.** And the Ki (Cannabinoid receptor 2 [3])?
**A.** The Ki was 4.7 nM.

**Q.** What about the EC50 (Cannabinoid receptor 1 [4]) of the same compound?
**A.** Its EC50 is 0.9 nM.

**Q.** And the Activity (Cannabinoid receptor 2 [5])?
**A.** Its Activity is “inactive”.

**Q.** And the Emax [6]?
**A.** The Emax was 94%.

**Q.** And the inhibition [7]?
**A.** Its inhibition is “Dose-dependent effect”.

**Q.** Which Ki (Cannabinoid receptor 1 [1]) does the source give for `CC1(C)Oc2cc(C34CC5CC(CC(C(N)=O)(C5)O3)C4)cc(O)c2[C@@H]2C[C@H](CO)CC[C@H]21` here?
**A.** Its Ki is 10.8 nM.

**Q.** And the Ki (Cannabinoid receptor 2 [2])?
**A.** Its Ki is 34.9 nM.

**Q.** And the Ki (Cannabinoid receptor 2 [3])?
**A.** The Ki was 91.8 nM.

**Q.** Which Ki (Cannabinoid receptor 1 [1]) does the source give for `CC1(C)Oc2cc(C34CC5CC(CC(C#N)(C5)O3)C4)cc(O)c2[C@@H]2C[C@H](O)CC[C@H]21` here?
**A.** The Ki was 26.6 nM.

**Q.** What about the Ki (Cannabinoid receptor 2 [2]) of the same compound?
**A.** The Ki was 1.6 nM.

**Q.** And the Ki (Cannabinoid receptor 2 [3])?
**A.** The Ki was 31.7 nM.

**Q.** And the Ratio Ki [8]?
**A.** Its Ratio Ki is 20.

**Q.** With `CC1(C)Oc2cc(C34CC5CC(CC(C(N)=O)(C5)O3)C4)cc(O)c2[C@@H]2C[C@H](O)CC[C@H]21` as the compound, how does the Ki (Cannabinoid receptor 1 [1]) read?
**A.** The Ki was 28.7 nM.

**Q.** What about the Ki (Cannabinoid receptor 2 [2]) of the same compound?
**A.** Its Ki is 865 nM.

**Q.** And the Ki (Cannabinoid receptor 2 [3])?
**A.** Its Ki is 369 nM.

**Q.** What does the source list for `CC1(C)Oc2cc(C34CC5CC(CC(CN=[N+]=[N-])(C5)O3)C4)cc(O)c2[C@@H]2C[C@H](CO)CC[C@H]21`?
**A.** Ki (Cannabinoid receptor 1 [1]): 2 nM; Ki (Cannabinoid receptor 2 [2]): 0.7 nM; Ki (Cannabinoid receptor 2 [3]): 2.2 nM; EC50 (Cannabinoid receptor 1 [4]): 0.9 nM; Activity (Cannabinoid receptor 2 [5]): inactive; Emax [6]: 93%; inhibition [7]: Dose-dependent effect

**Q.** What does the source list for `CC1(C)Oc2cc(C34CC5CC(CC(CN=C=S)(C5)O3)C4)cc(O)c2[C@@H]2C[C@H](O)CC[C@H]21`?
**A.** Ki (Cannabinoid receptor 1 [1]): 4.8 nM; Ki (Cannabinoid receptor 2 [2]): 9.5 nM; Ki (Cannabinoid receptor 2 [3]): 3.6 nM; EC50 (Cannabinoid receptor 1 [4]): 0.8 nM; Activity (Cannabinoid receptor 2 [5]): inactive; Emax [6]: 88%; inhibition [7]: Dose-dependent effect; Bmax [9]: 65%; Bmax (Cannabinoid receptor 2 [10]): 32%

**Q.** Which inhibition [7] does the source give for `CCCCCCC(C)(C)c1ccc([C@@H]2C[C@H](O)CC[C@H]2CCCO)c(O)c1` here?
**A.** The inhibition was “Dose-dependent effect”.

**Q.** What does the source list for `CC1(C)Oc2cc(C34CC5CC(CC(CN=[N+]=[N-])(C5)O3)C4)cc(O)c2[C@@H]2C[C@H](O)CC[C@H]21`?
**A.** Ki (Cannabinoid receptor 1 [1]): 2.3 nM; Ki (Cannabinoid receptor 2 [2]): 2.7 nM; Ki (Cannabinoid receptor 2 [3]): 3.1 nM; EC50 (Cannabinoid receptor 1 [4]): 3.1 nM; Activity (Cannabinoid receptor 2 [5]): inactive; Emax [6]: 87%; inhibition [7]: Dose-dependent effect
